Reference: PMC6512341 (ACS chemical neuroscience, 2018)

Key:
CYP2C9 = CYP2C9 (Homo sapiens, UniProt P11712); assay: CYP inhibition, 2C9; format: in vitro ADME
CYP1A2 = molecular target: T1, CYP1A2 (Homo sapiens, UniProt P05177); assay: CYP inhibition, 1A2; format: in vitro ADME
T1 sequence (P05177 1-516): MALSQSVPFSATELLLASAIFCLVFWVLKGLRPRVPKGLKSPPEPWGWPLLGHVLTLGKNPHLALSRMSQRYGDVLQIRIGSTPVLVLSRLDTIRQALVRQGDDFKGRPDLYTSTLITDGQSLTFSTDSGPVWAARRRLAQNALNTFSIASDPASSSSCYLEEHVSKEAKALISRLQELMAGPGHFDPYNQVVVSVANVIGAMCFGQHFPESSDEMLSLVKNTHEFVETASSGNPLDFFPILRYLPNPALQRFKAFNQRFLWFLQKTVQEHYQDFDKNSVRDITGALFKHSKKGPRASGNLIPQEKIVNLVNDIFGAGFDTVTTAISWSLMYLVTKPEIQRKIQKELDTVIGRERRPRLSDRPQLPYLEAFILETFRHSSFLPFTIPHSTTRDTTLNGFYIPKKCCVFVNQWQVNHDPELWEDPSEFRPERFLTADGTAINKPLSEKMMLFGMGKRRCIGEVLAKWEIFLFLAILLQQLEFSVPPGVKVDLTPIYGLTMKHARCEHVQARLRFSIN

Fmr1^−/− mice [1] = assay: Novel object recognition task; format: in vivo; details: 20 mg/kg IP
CYP2C19 = CYP2C19 (Homo sapiens, UniProt P33261); assay: CYP inhibition, 2C19; format: in vitro ADME
Chain of CYP2C19 (P33261 whole entry): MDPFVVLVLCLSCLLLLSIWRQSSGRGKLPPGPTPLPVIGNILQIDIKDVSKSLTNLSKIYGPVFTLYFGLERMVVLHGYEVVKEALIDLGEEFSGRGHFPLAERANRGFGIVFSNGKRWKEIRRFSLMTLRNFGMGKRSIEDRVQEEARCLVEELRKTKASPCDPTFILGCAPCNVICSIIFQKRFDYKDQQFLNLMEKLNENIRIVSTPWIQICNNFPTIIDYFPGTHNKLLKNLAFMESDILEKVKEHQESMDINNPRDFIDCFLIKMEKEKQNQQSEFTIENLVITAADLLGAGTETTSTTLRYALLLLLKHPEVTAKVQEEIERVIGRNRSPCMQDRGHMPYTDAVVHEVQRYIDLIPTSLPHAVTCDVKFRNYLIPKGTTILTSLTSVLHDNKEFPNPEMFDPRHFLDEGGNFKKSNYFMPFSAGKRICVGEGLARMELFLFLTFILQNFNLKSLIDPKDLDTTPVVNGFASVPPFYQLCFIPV

CYP2D6 = CYP2D6 (Homo sapiens, UniProt P10635); assay: CYP inhibition, 2D6; format: in vitro ADME
Chain of CYP2D6 (P10635 whole entry): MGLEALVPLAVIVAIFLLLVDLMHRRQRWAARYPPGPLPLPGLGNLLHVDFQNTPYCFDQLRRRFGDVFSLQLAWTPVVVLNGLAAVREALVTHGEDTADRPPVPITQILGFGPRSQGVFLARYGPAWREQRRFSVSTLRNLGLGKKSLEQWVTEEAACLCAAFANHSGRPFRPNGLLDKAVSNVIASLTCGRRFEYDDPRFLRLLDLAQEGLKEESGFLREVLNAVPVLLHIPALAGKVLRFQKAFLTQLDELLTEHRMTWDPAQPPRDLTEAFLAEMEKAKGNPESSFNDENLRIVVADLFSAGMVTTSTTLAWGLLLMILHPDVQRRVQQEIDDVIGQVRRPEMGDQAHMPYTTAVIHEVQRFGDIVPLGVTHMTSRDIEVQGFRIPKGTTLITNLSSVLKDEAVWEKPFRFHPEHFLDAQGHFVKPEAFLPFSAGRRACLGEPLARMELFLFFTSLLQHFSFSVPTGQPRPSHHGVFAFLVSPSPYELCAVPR

[2] = Pilot brain and plasma pharmacokinetic studies of SW-100; format: in vivo, C57BL/6 male mice; details: male, C57BL/6, mouse, ip, 20 mg/kg
acetylated α-tubulin [3] = assay: α-Tubulin acetylation studies in HEK293 cells; format: cell-based; details: 0.01, 0.1, 1, and 10 μM
Procedure, shortened: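 HEK293 cells plated 24 h ahead and treated at 70% confluency with 10 nM–10 µM. Lysed in MPER with protease inhibitors; 2 µg protein boiled, run on 12% gel, transferred to PVDF. Blocked in 5% milk/TBST; anti-acetyl-tubulin 1:3000 overnight at 4 °C, then HRP secondary 1:5000; ECL. Reprobed for total α-tubulin at 1:1000. Densitometric ratio normalized to 10 µM reference HDAC6 inhibitor; n = 3–4; one-way ANOVA vs vehicle.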

acetylated histone 3 = assay: Histone acetylation in N2a cells; format: cell-based; details: compared to vehicle
Procedure, shortened: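 N2a cells treated at 1 µM or 10 nM; reference HDAC inhibitors served as positive controls. Histones extracted by kit; protein by micro BCA. Samples denatured in reducing buffer at 95 °C for 5 min and blotted to PVDF. Blocked in 5% BSA/TBST 1 h at RT; primaries overnight: acetyl-H3 K9+K14 1:1000, histone 4 1:1000. Ratios normalized to vehicle; n = 4; one-way ANOVA vs vehicle.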

CYP3A4 = CYP3A4 (Homo sapiens, UniProt P08684); assay: CYP inhibition, 3A4; format: in vitro ADME
Chain of CYP3A4 (P08684 whole entry): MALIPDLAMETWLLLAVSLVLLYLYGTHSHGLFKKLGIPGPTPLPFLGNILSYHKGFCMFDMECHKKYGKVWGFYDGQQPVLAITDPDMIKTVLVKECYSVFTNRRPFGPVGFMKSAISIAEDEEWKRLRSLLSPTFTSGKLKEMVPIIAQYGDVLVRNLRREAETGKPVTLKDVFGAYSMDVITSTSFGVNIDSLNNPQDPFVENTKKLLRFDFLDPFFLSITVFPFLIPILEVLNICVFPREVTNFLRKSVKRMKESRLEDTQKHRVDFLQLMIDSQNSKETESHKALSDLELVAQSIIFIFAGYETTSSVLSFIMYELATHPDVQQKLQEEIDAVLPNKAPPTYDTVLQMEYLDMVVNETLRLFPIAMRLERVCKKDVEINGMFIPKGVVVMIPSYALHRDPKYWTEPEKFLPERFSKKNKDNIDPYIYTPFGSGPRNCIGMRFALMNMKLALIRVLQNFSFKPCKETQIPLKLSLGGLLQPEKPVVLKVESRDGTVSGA

[4] = tested on: TA98, TA100, TA1535, TA1537, WP2 uvrA; assay: Ames test; format: cell-based, Salmonella typhimurium, Escherichia coli; details: presence and absence of S9 mix
[5] = Hepatocyte stability, human; format: in vitro ADME; details: hepatocytes
MDR1 = assay: Permeability studies in MDCK-MDR1 cells; format: in vitro ADME; details: dog, MDCK-MDR1
Fmr1^−/− mice [6] = assay: Temporal order memory task; format: in vivo; details: 20 mg/kg IP
[7] = Hepatocyte stability, mouse; format: in vitro ADME; details: hepatocytes
[8] = Liver microsomal stability, human; format: in vitro ADME; details: liver microsomes
[9] = Liver microsomal stability, mouse; format: in vitro ADME; details: liver microsomes
hERG = hERG (Homo sapiens, UniProt Q12809); assay: hERG test in HEK293 cells; format: cell-based
Chain of hERG (Q12809 whole entry): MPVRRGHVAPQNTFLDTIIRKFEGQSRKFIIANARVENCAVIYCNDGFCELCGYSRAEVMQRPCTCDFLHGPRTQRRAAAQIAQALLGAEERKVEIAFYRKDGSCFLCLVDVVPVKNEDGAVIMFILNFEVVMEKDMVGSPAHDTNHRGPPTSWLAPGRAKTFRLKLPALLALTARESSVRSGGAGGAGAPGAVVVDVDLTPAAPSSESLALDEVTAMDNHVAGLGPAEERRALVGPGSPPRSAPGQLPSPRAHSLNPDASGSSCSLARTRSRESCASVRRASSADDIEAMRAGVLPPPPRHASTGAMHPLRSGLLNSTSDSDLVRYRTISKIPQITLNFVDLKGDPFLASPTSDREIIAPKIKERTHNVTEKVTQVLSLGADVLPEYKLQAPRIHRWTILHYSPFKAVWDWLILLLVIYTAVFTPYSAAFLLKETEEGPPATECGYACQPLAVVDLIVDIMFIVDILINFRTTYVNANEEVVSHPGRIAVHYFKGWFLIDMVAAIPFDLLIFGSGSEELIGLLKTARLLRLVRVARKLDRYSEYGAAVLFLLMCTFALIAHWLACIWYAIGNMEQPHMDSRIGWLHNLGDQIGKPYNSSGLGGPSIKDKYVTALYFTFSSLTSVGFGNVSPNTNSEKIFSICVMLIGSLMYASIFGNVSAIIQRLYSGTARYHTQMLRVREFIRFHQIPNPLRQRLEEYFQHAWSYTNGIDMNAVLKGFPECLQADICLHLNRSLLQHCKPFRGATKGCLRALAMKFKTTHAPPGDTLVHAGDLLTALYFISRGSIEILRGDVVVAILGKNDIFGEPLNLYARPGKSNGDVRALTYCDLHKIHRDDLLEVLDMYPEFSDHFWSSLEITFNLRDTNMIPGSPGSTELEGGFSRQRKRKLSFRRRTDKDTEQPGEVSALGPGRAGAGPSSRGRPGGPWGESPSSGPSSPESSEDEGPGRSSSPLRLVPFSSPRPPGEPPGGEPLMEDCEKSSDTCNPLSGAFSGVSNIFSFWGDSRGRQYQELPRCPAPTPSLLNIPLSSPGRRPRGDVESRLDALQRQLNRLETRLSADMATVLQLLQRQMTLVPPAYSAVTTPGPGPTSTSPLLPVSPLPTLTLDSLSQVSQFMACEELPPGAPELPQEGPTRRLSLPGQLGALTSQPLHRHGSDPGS

acetylated α-tubulin [10] = assay: Immunoblot of acetylated α-tubulin in mouse hippocampus; format: in vivo, mice; details: 20 mg/kg, 2 h after treatment
Procedure, shortened: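 Male C57BL/6 WT and Fmr1−/− mice, 8–10 weeks old, given 20 mg/kg IP twice daily on days 1–2, plus a dose 1 h before cognitive testing on days 3 and 4. Hippocampi taken 2 h after treatment and homogenized in Tris pH 7.4 lysis buffer with protease and phosphatase inhibitors. Spun at 20,800 × g for 10 min; Bradford assay. 10 µg protein run on SDS-PAGE to nitrocellulose; acetyl-α-tubulin and α-tubulin antibodies at 1:4000.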

Chain of CYP2C9 (P11712 whole entry): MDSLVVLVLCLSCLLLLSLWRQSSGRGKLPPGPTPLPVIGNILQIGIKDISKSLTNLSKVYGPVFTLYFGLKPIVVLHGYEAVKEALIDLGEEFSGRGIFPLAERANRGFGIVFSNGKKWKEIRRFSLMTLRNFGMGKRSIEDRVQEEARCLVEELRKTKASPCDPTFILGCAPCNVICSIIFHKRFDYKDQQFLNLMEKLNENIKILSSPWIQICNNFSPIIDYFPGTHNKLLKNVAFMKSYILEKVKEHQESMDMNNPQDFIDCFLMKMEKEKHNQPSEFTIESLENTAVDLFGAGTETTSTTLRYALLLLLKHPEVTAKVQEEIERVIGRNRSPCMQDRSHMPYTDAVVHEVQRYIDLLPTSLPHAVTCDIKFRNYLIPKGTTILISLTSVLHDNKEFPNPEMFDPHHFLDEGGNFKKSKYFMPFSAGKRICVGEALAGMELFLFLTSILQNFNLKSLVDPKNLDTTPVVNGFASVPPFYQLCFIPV

SMILES: O=C(NO)c1ccc(CN2CCCc3cc(Cl)ccc32)cc1 [SW-100, 4-((6-Chloro-3,4-dihydroquinolin-1(2H)-yl)methyl)-N-hydroxybenzamide]
- inhibition at 10 µM (CYP2C9): 18.8%
- inhibition at 10 µM (CYP1A2): 20.5%
- novel object recognition: time exploring novel versus familiar object (Fmr1^−/− mice [1]; Fmr1^−/− mice): spent significantly more time exploring the novel object than the familiar object
- novel object recognition (Fmr1^−/− mice [1]; WT mice): did not alter the novel object recognition of WT mice
- inhibition at 10 µM (CYP2C19): 83.2%
- inhibition at 10 µM (CYP2D6): 2.51%
- concentration at 1 h ([2]; brain): 142 ± 52.3 ng/mL
- concentration at 4 h ([2]; brain): 11.5 ± 0.3 ng/mL
- Kp at 1 h ([2]; brain/plasma): 2.44
- concentration at 1 h ([2]; plasma): 58.2 ± 24.9 ng/mL
- concentration at 4 h ([2]; plasma): 2.52 ± 0.13 ng/mL
- effect on acetylated α-tubulin levels (in words) (acetylated α-tubulin [3]): more obvious increase in the acetylated α-tubulin levels in a dose-dependent manner
- levels of acetylated histone 3 to histone 4 (acetylated histone 3): < 1.5 fold
- inhibition at 10 µM (CYP3A4): -0.63%
- Ames test [4]: negative
- half-life [5]: 30 min
- Papp A→B at 2 h (MDR1): 4.58 ×10⁻⁶ cm/s
- Papp B→A at 2 h (MDR1): 2.33 ×10⁻⁶ cm/s
- temporal order: time exploring first versus most recent object (Fmr1^−/− mice [6]): spent significantly more time exploring the first object compared to the most recent object presented
- half-life [7]: 10 min
- half-life [8]: 23 min
- half-life [9]: 23 min
- IC50 (hERG): 12.2 µM
- acetylated α-tubulin levels in the hippocampus (acetylated α-tubulin [10]; Fmr1^−/− mice): significantly increased
- hippocampal α-tubulin acetylation (acetylated α-tubulin [10]; WT mice): no significant influence
